The source made the active and inactive calls. The calls are words filed in the database; no cut-off is given here.
Tests used:
[1] = biological target: T1, Dihydroorotate dehydrogenase (Plasmodium falciparum, UniProt Q54A96); assay: Inhibition of Plasmodium falciparum DHODH after 20 mins by 2,6-dichloroindophenol-reduction based assay
T1 sequence (Q54A96 whole entry): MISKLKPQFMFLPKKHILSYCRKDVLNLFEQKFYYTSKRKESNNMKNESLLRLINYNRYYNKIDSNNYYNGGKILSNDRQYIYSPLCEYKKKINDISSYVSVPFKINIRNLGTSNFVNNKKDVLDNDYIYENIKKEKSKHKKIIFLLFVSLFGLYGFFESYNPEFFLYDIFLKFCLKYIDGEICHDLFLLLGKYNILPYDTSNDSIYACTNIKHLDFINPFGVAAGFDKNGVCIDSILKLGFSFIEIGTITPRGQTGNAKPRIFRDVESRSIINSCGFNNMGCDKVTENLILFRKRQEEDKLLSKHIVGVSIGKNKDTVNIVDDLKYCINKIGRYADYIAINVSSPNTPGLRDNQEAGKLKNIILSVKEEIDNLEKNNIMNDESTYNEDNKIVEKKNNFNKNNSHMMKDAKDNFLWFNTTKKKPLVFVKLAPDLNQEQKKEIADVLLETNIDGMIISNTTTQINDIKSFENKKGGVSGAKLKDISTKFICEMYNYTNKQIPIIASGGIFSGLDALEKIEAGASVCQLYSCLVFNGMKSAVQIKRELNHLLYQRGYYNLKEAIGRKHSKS

Plasmodium falciparum [2] = assay: Antiplasmodial activity against Plasmodium falciparum Dd2 infected in […] after 72 hrs by SYBR green assay; format: functional, organism-based; conditions: Dd2, 72 h
Plasmodium falciparum [3] = assay: Antiplasmodial activity against Plasmodium falciparum 3D7 infected in […] after 72 hrs by SYBR green assay; format: functional, organism-based; conditions: 3D7, 72 h
[4] = Cytotoxicity against human RPTEC after 4 days by alamar blue assay; format: cell-based; conditions: RPTEC cells, read-out: LC50
Plasmodium berghei = assay: Inhibition of Plasmodium berghei DHODH after 20 mins by 2,6-dichloroindophenol-reduction based assay
Plasmodium vivax = assay: Inhibition of Plasmodium vivax DHODH after 20 mins by 2,6-dichloroindophenol-reduction based assay
[5] = Clearance in mouse liver microsomes by LC-MS/MS analysis; format: ADME, Microsome
In short: (§1)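 Liver microsome incubation. Predicted clearance is derived from a well-stirred model corrected for microsomal and protein binding.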

[6] = Clearance in human liver microsomes by LC-MS/MS analysis; format: ADME, Microsome; in short: as §1
[7] = biological target: Dihydroorotate dehydrogenase (quinone), mitochondrial (Homo sapiens, UniProt Q02127); assay: Inhibition of human DHODH after 20 mins by 2,6-dichloroindophenol-reduction based assay
Dihydroorotate dehydrogenase (quinone), mitochondrial, sequence (Q02127 whole entry): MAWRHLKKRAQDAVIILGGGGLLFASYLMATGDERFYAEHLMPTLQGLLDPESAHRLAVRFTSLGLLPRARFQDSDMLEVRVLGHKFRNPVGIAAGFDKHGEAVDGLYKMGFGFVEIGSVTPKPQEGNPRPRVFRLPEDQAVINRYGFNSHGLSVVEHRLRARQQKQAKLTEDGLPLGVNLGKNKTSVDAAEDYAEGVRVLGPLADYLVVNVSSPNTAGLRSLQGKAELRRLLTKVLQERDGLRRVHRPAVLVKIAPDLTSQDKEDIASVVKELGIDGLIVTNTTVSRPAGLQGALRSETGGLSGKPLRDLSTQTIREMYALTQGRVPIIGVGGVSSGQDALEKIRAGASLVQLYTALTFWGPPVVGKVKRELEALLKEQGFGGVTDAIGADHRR

## CN(C)c1nc2ccccc2n1-c1ccc(C(=O)NC2CC2)s1
[1]
  IC50: 5600 nM
Plasmodium falciparum [2]
  IC50: > 1000 nM
Plasmodium falciparum [3]
  IC50: > 1000 nM
[4]
  CC50 at 96 h: > 62000 nM

## Cc1nc2c(N(C)C)cccc2n1-c1ccc(C(=O)NC2CC2)s1
[1]
  IC50: 181 nM
Plasmodium falciparum [2]
  IC50: 159 nM
Plasmodium berghei
  inhibition: Active
Plasmodium vivax
  inhibition: Active
Plasmodium falciparum [3]
  IC50: 75 nM

## Cc1nc2c(Cl)cccc2n1-c1ccc(C(=O)NC2CC2)s1
[1]
  IC50: 21 nM
Plasmodium falciparum [2]
  IC50: 6 nM
[5]
  CLhep predicted: 19 mL/min/kg
Plasmodium berghei
  inhibition: Active
Plasmodium vivax
  inhibition: Active
Plasmodium falciparum [3]
  IC50: 5 nM
[6]
  CLhep predicted: < 4 mL/min/kg

## CCCCNC(=O)c1ccc(-n2cnc3ccccc32)s1
Plasmodium falciparum [2]
  IC50: 7300 nM
Plasmodium falciparum [3]
  IC50: > 20000 nM
[7]
  IC50: > 30000 nM

## Cc1nc2ccc(OC(F)(F)F)cc2n1-c1ccc(C(=O)NC2CC2)s1
[1]
  IC50: 52 nM
Plasmodium falciparum [2]
  IC50: 53 nM
[5]
  CLhep predicted: 41 mL/min/kg
Plasmodium berghei
  inhibition: Active
Plasmodium vivax
  inhibition: Active
Plasmodium falciparum [3]
  IC50: 36 nM
[6]
  CLhep predicted: 10 mL/min/kg

## CN(C)C(=O)c1ccc(-n2cnc3ccccc32)s1
[1]
  IC50: > 30000 nM
Plasmodium falciparum [2]
  IC50: > 40000 nM
Plasmodium falciparum [3]
  IC50: > 40000 nM

## Cc1cc(F)c2ncn(-c3ccc(C(=O)NC4CC4)s3)c2c1
[1]
  IC50: 17 nM
Plasmodium falciparum [2]
  IC50: 4 nM
[5]
  CLhep predicted: > 72 mL/min/kg
Plasmodium berghei
  inhibition: Active
Plasmodium vivax
  inhibition: Active
Plasmodium falciparum [3]
  IC50: 4 nM
[7]
  IC50: 3100 nM
[6]
  CLhep predicted: 10 mL/min/kg

## O=C(NC1CCC1)c1ccc(-n2cnc3ccccc32)s1
[1]
  IC50: 420 nM
Plasmodium falciparum [2]
  IC50: 440 nM
Plasmodium falciparum [3]
  IC50: 410 nM
[4]
  CC50 at 96 h: > 62000 nM

## CCc1nc2ccccc2n1-c1ccc(C(=O)NC2CC2)s1
[1]
  IC50: 110 nM
Plasmodium falciparum [2]
  IC50: 180 nM
Plasmodium falciparum [3]
  IC50: 120 nM
[4]
  CC50 at 96 h: > 62000 nM

## O=C(NC1CC1)c1ccc(-n2c(=O)[nH]c3ccccc32)s1
[1]
  IC50: > 30000 nM
Plasmodium falciparum [2]
  IC50: > 5000 nM
Plasmodium falciparum [3]
  IC50: > 5000 nM

## NC(=O)c1ccc(-n2cnc3ccccc32)s1
[1]
  IC50: > 30000 nM
Plasmodium falciparum [2]
  IC50: > 30000 nM
Plasmodium falciparum [3]
  IC50: > 40000 nM

## Cc1nc2ccc(C(F)(F)F)cc2n1-c1ccc(C(=O)NC2CC2)s1
[1]
  IC50: 92 nM
Plasmodium falciparum [2]
  IC50: 96 nM
[5]
  CLhep predicted: 68 mL/min/kg
Plasmodium berghei
  inhibition: Active
Plasmodium vivax
  inhibition: Active
Plasmodium falciparum [3]
  IC50: 56 nM
[6]
  CLhep predicted: 8 mL/min/kg

## Cc1ccc2nc(C)n(-c3ccc(C(=O)NC4CC4)s3)c2c1
[1]
  IC50: 56 nM
Plasmodium falciparum [2]
  IC50: 74 nM
[5]
  CLhep predicted: > 72 mL/min/kg
Plasmodium berghei
  inhibition: Active
Plasmodium vivax
  inhibition: Active
Plasmodium falciparum [3]
  IC50: 33 nM
[6]
  CLhep predicted: 10 mL/min/kg

## CCNC(=O)c1ccc(-n2cnc3ccccc32)s1
[1]
  IC50: 140 nM
Plasmodium falciparum [2]
  IC50: 150 nM
Plasmodium falciparum [3]
  IC50: 100 nM
[4]
  CC50 at 96 h: > 62000 nM

## Cc1nc2c(F)cccc2n1-c1ccc(C(=O)NC2CC2)s1
[1]
  IC50: 34 nM
Plasmodium falciparum [2]
  IC50: 6 nM
[5]
  CLhep predicted: 37 mL/min/kg
Plasmodium berghei
  inhibition: Active
Plasmodium vivax
  inhibition: Active
Plasmodium falciparum [3]
  IC50: 8 nM
[6]
  CLhep predicted: < 4 mL/min/kg

## O=C(NC1CC1)c1ccc(-n2cnc3c(F)cccc32)s1
[1]
  IC50: 62 nM
Plasmodium falciparum [2]
  IC50: 8 nM
[5]
  CLhep predicted: > 72 mL/min/kg
Plasmodium berghei
  inhibition: Active
Plasmodium vivax
  inhibition: Active
Plasmodium falciparum [3]
  IC50: 17 nM
[7]
  IC50: 14900 nM
[6]
  CLhep predicted: 10 mL/min/kg

## Cc1ccc2c(c1)nc(C)n2-c1ccc(C(=O)NC2CC2)s1
[1]
  IC50: 56 nM
Plasmodium falciparum [2]
  IC50: 130 nM
[5]
  CLhep predicted: > 72 mL/min/kg
Plasmodium berghei
  inhibition: Active
Plasmodium vivax
  inhibition: Active
Plasmodium falciparum [3]
  IC50: 87 nM
[6]
  CLhep predicted: 8 mL/min/kg

Reference: ChEMBL document CHEMBL2010768, “Optimization of Potent Inhibitors of P. falciparum Dihydroorotate Dehydrogenase for the Treatment of Malaria” (ACS Med Chem Lett, 2011)
